Here are results for one compound from ChEMBL document CHEMBL1146216, “Synthesis and biological activity of a gemcitabine phosphoramidate prodrug” (J Med Chem, 2007).

The subject of experiment [1] is A2780. Briefly: Growth inhibition of A2780 cells by SRB assay. The conditions noted are these: Homo sapiens. The class given is functional, cell-based. In a few lines:
(§1)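 Cells seeded at 5000/well and exposed to a range of drug concentrations for 72 h at 37 °C, 5% CO2, then read by SRB. A2780 and its dCK-deficient variant AG6000 were grown in DMEM; A549, H292 and H460 in RPMI; both media had 10% FCS and 20 mM HEPES. OD was read at 540 or 492 nm. Relative growth = (ODtreated − ODzero)/(ODcontrol − ODzero) × 100%, with ODzero taken at drug addition.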
(Sulforhodamine B stains cellular protein and so reports cell mass.)

Experiment [2] deals with CCRF-CEM. In words: Growth inhibition of CEM cells by MTT assay. As to conditions: Homo sapiens. For orientation: Tetrazolium assays rely on reduction of a dye to a coloured formazan, in cell work by metabolically active cells.
Experiment [3] relates to NCI-H460. In words: Growth inhibition of H460 cells by SRB assay in presence of dipyridamole. The class given is functional, cell-based. The conditions noted are these: Homo sapiens. In a few lines:
(§2)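 SRB growth assay run with the nucleoside transport inhibitor dipyridamole at 1 µM final. Cells were seeded at 5000/well and exposed to a range of drug concentrations for 72 h at 37 °C, 5% CO2. Media: DMEM for A2780 and the dCK-deficient AG6000; RPMI for A549, H292 and H460; each with 10% FCS and 20 mM HEPES. Relative growth was calculated against ODzero and untreated controls.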

A short description of experiment [4]: Growth inhibition of H292 cells by SRB assay. As to conditions: Homo sapiens, NCI-H292. The class given is functional, cell-based. In a few lines: as §1
For experiment [5], the system named is CCRF-CEM. Briefly: Growth inhibition of dCK deficient CEM cells by MTT assay. The conditions noted are these: Homo sapiens.
The subject of experiment [6] is A549. In words: Growth inhibition of A549 cells by SRB assay. The class given is functional, cell-based. The conditions noted are these: Homo sapiens. The method, boiled down:
as §1

Experiment [7] deals with A549. In words: Growth inhibition of A549 cells by SRB assay in presence of dipyridamole. The class given is functional, cell-based. As to conditions: Homo sapiens. The method, boiled down:
as §2

Experiment [8] is described as follows: Growth inhibition of AG6000 cells by SRB assay. The conditions noted are these: Homo sapiens. The class given is functional, cell-based. In a few lines: as §1
Experiment [9] concerns NCI-H460. In words: Growth inhibition of H460 cells by SRB assay. As to conditions: Homo sapiens. The class given is functional, cell-based. The method, boiled down: as §1
Experiment [10] is described as follows: Growth inhibition of AG6000 cells by SRB assay in presence of dipyridamole. The conditions noted are these: Homo sapiens. The class given is functional, cell-based. The method, boiled down:
as §2

Experiment [11] concerns CCRF-CEM. Briefly: Growth inhibition of dCK deficient CEM cells by MTT assay in presence of dipyridamole. The conditions noted are these: Homo sapiens.
For experiment [12], the system named is CCRF-CEM. Briefly: Growth inhibition of CEM cells by MTT assay in presence of dipyridamole. The conditions noted are these: Homo sapiens.
Experiment [13] concerns A2780. Briefly: Growth inhibition of A2780 cells by SRB assay in presence of dipyridamole. The class given is functional, cell-based. The conditions noted are these: Homo sapiens. In a few lines: as §2
Experiment [14] concerns SW1573. Briefly: Growth inhibition of SW1573 cells by SRB assay. As to conditions: Homo sapiens. The class given is functional, cell-based. In a few lines: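 SW1573 NSCLC cells grown in DMEM with 10% FCS and 20 mM HEPES at 37 °C, 5% CO2. Seeded at 5000 cells/well and exposed to a range of drug concentrations for 72 h, then SRB assay. OD read at 540 or 492 nm. Relative growth = (ODtreated − ODzero)/(ODcontrol − ODzero) × 100%, with ODzero taken at drug addition.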

Experiment [15] can be described thus: Growth inhibition of H292 cells by SRB assay in presence of dipyridamole. The class given is functional, cell-based. As to conditions: Homo sapiens, NCI-H292. In a few lines: as §2
The subject of experiment [16] is SW1573. Briefly: Growth inhibition of SW1573 cells by SRB assay in presence of dipyridamole. The conditions noted are these: Homo sapiens. It is filed as functional, cell-based. In a few lines:
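SW1573 cells cultured in DMEM, 10% FCS, 20 mM HEPES, 37 °C, 5% CO2. Plated at 5000 cells/well and given graded drug concentrations with the nucleoside transport inhibitor dipyridamole at 1 µM final, for 72 h. SRB read-out at OD 540 or 492 nm. Growth is expressed relative to time-zero and untreated wells.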

As for `Nc1ccn([C@@H]2O[C@H](CO)[C@@H](O)C2(F)F)c(=O)n1` [GEMCITABINE], the IC50 (commonly the midpoint of a concentration-inhibition curve) came to 1.5 nM in the experiment on A2780 [1]; 130 nM with CCRF-CEM [2]; 103 nM in the experiment on NCI-H460 [3]; 13 nM in experiment [4]; 50 µM in the experiment with CCRF-CEM [5]; 14 nM in the experiment on A549 [6]. Moreover, the IC50 with A549 [7] was found to be 225 nM; in experiment [8], 20 µM; in the experiment on NCI-H460 [9], 10 nM; in [10], 20 µM; with CCRF-CEM [11], 100 µM; in the experiment with CCRF-CEM [12] it was 1000 nM. For the same compound, the IC50 with A2780 [13] is 15 nM; with SW1573 [14] it was 16 nM; in experiment [15], 210 nM; in the experiment on SW1573 [16] it was 275 nM.
